Results taken from paper PMC3248652 (International Journal of Biological Sciences, 2011).
Entries after “also recorded” stand apart in the source; their conditions may differ. Read-outs that look alike come from different tables or passages of the source. Non-standard residues stand in square brackets, D forms with d.

What was measured:
[1] = system: CXCR4 (GHOST-CXCR4 cells); assay: Fluorokine; format: binding
[2] = system: CXCR4 (primary human T cells); assay: CXCL12-induced intracellular calcium mobilization in primary human T cells; format: cell-based; details: Fura-2AM, CXCL12 10nM
How it was run: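 Human T cells were enriched from Ficoll-isolated PBMCs on T-cell enrichment columns, loaded with Fura-2-AM, and washed. They were then pretreated 20 min with the test compound at various concentrations. CXCL12 was added to 10nM final. Ca++ release was monitored in a luminescence spectrometer (ex 340 and 380 nm, em 510 nm) and expressed as the 340/380 ratio. At least three experiments were run.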

obese mice = details: ref [24], cited from earlier work
[3] = system: CXCR4 (primary human T cells); assay: CXCL12-induced T cell Transwell chemotaxis; format: cell-based; details: CXCL12 10nM, 5 h 37°C, mean ±SEM of three experiments
[4] = system: ERK activation (activated human T cells); assay: CXCL12-induced ERK phosphorylation; format: cell-based
How it was run: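 About 10 million activated T cells per 0.5 ml per treatment, pretreated with test compound (20µM) for 30 min at 37°C. CXCL12 was then added to 10nM final. Cells were washed, harvested and lysed in RIPA buffer with protease and phosphatase inhibitors at 1, 3 and 10 min. Protein was measured by Bradford. 30μg lysate was run on 4-20% SDS-PAGE, blotted to nitrocellulose, and phospho-ERK detected by ECL.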

GHS-R = details: cited from earlier work
HIV1-IIIB (CXCR4 tropic) = assay: HIV1-IIIB propagation in activated PBMCs; format: cell-based, HIV-1; details: activated human PBMCs
How it was run: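 PBMCs were activated 3 days with PHA 5μg/ml and IL-2 10 units/ml, then washed into cRPMI at 10^6/ml. Cells were pretreated 30 min at 37°C with the test compound and infected with HIV1-IIIB (10ng/ml p24) for 3 h. Cells were washed, replated at 500,000/ml in triplicate, and compound re-added. Supernatant p24 was measured by ELISA on days 3, 6 and 9 and expressed as % of virus-only control. Three donors were used.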

CXCR4 [5] = assay: CXCR4 binding and activity, overall statement; format: cell-based, human; details: T cells and PBMCs; summary statement
CXCR4 [6] = details: ref [15]; cited from earlier work
pancreatic carcinoma = details: ref [21]; cited from earlier work
[7] = system: CXCR4 mediated HIV viral entry; details: ref [19]; cited from earlier work
breast carcinoma = details: ref [20]; cited from earlier work
[8] = ref [22]; cited from earlier work
glioma cell invasion = details: ref [6]; cited from earlier work
[9] = obese mice, repeated administration

H-H[dW][dK]W[dF]K-NH2 [DLS]
effect on chemokine ligand binding ([1]; 1/4/16 μg DLS, 30 min 37°C, flow cytometry MFI): blocks chemokine ligand binding to receptor-positive cells
amount required for the observed inhibition of CXCL12 binding ([1]; GHOST-CXCR4 cells, flow cytometry, AMD3100 data not shown): microgram quantities
effect on CXCL12-induced calcium flux [2]: markedly inhibited in a dose dependent fashion; also recorded: partially inhibits CXCL12-induced Ca++ release; also recorded: modest inhibition of calcium mobilization
body weight (obese mice; [9]): reduce body weight in obese mice
glycemic control and insulin resistance (obese mice; [9]): improve their glycemic control and insulin resistance
muscle mass (obese mice; obese mice): without affecting the muscle mass
size of abdominal fat pads (obese mice; obese mice): reduced the size of abdominal fat pads
adverse side effects (obese mice; rodent models): without any adverse side effects
effect on CXCL12-induced T cell migration [3]: marked dose dependent inhibition; also recorded: inhibits CXCL12 induced activated T cell chemotaxis
effect on ERK activation in response to CXCL12 ([4]; DLS 20μM, 30 min 37°C, CXCL12 10nM, Western blot): very modestly blocks ERK activation
activity at GHS-R (GHS-R; ref [8], [9]): selective GHS-R antagonist
effect on CXCR4-mediated HIV-1 entry and propagation (HIV1-IIIB (CXCR4 tropic)): partially blocks CXCR4-mediated HIV-1 entry and propagation
effect on CXCL12 binding and activity through CXCR4 (CXCR4 [5]): block CXCL12 binding and activity through CXCR4; also recorded: modestly inhibit the binding and activity of CXCR4 receptor in human T cells

H-H[dW]AW[dF]K-NH2 [GHRP-6]
activity at GHS-R (GHS-R; ref [9]): GHS-R agonist

c1cc(CN2CCCNCCNCCCNCC2)ccc1CN1CCCNCCNCCCNCC1 [AMD3100]
CXCR4 blocking (CXCR4 [6]): potent CXCR4 [15] blocking agent
effect on metastasis of pancreatic carcinoma (pancreatic carcinoma): blocks
effect on CXCR4 mediated HIV viral entry [7]: block CXCR4 mediated HIV viral entry
effect on metastasis of breast carcinoma (breast carcinoma): blocks
effect on allergy and collagen induced arthritis [8]: decreases allergy and collagen induced arthritis
effect on glioma cell invasion (glioma cell invasion): blocks glioma cell invasion
block of ERK activation after CXCL12 treatment ([4]; activated human T cells, 10^-6M AMD3100, data not shown): 80%
